Variants at the floor of the assay were thinned out.
B1: tRNA (parent)
chain: GUUCCGUUGGCGUAAUGGUAACGCGUCUCCCUCCUAAGGAGAAGACUGCGGGUUCGAGUCCCGUACGGAACG

Variants of: B1
Test: yeast fitness relative to wild type (ratio to wild type); higher = fitter; tRNA-Arg(CCU), competitive growth, 37 C, YPD
How it was run: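 Variants of the tRNA-Arg(CCU) gene, chemically synthesised with a 3% per-site mutation rate at 69 sites, were placed at the native genomic locus in Saccharomyces cerevisiae. The pooled strains were competed in YPD at 37°C for 24 hours in six parallel replicates. Gene amplicons from the start population and from each end population were read by 100-nucleotide paired-end sequencing. Darwinian fitness relative to wild type came from changes in genotype frequencies; genotypes needed ≥ 100 starting reads, and estimates < 0.5 were set to 0.5.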

Variant | yeast fitness
GUUCCGUUGGCAUAAUGGUAACGCGUCUCACUCCUAAGGAGAAGACUGCGGGUUCGAGUCCCGUACGGAUCG [G12A C30A A70U] | 0.759
GUUCCGUUGGCAUAAUGGUAACGCGUCUCACUCCUAAGGAGAAGAGUGCGGGUUCGAGUCCCGUACGGAACG [G12A C30A C46G] | 0.649
GUUCCGUUGGCAUAAUGGUAACGCGUCUCACUCCUAAGGAGAAGACUGCGGGUUAGAGUCCCGUACAGAACG [G12A C30A C55A G67A] | ≤ 0.5
GUUCCGUUGGCAUAAUGGUAACGCGUCUCGCUCCUAAGGAGAAGACUGAGAGUUCGAGUCCCGUACGGAACG [G12A C30G C49A G51A] | ≤ 0.5
GUUCCGUUGGCAUAAUGGUAACGCGUCUCGCUCCUAAGGAGAAGACCGCGGGUCCGAGUCCCGUACGGAACG [G12A C30G U47C U54C] | ≤ 0.5
GUUCCGUUGGCAUAAUGGUAACGCGUCUCUCUCCUAAGGAGAAGACUGCGGGUUCGAGUCCCGUACGGAACG [G12A C30U] | 0.836
GUUCCGUUGGCAUAAUGGUAACGCGUCUCUCUCCUAAGGAGAAGACAGCGGGUCCGAGUCCCGUACGGAACG [G12A C30U U47A U54C] | ≤ 0.5
GUUCCGUUGGCAUAAUGGUAACGCGUCUCUCUCCUAAGGAGAAGACUGCGGGUACGAGUCCCGUACGGAACG [G12A C30U U54A] | 0.52
GUUCCGUUGGCAUAAUGGUAACGCGUCUCUCUCCUAAGGAGAAGACUGCGGGUCCGAGUCCCGUACGGAACG [G12A C30U U54C] | ≤ 0.5
GUUCCGUUGGCAUAAUGGUAACGCGUCUCCAUCCUAAGGAGGAGACUGCGGGUUCGUGACCCGUACGGAACG [G12A C31A A42G A57U U59A] | ≤ 0.5
GUUCCGUUGGCAUAAUGGUAACGCGUCUCCACCCUAAGGAGAAGACUGCGGGCUCGAGUGCCGUACGGAACG [G12A C31A U32C U53C C60G] | ≤ 0.5
GUUCCGUUGGCAUAAUGGUAACGCGUCUCCGUCCUAAGGAGAAGACUGCGGGUUCGAGUCCCGUACGGAACG [G12A C31G] | 0.963
GUUCCGUUGGCAUAAUGGUAACGCGUCUCCGUCAUAAGGAGAAGACUGCGGGUUCGAGUCCCGUACGGAACG [G12A C31G C34A] | 0.585
GUUCCGUUGGCAUAAUGGUAACGCGUCUCCGUCCUAAGGAGAAGACUCCGGGUUCGAGUCCCGUAGGGAACG [G12A C31G G48C C66G] | ≤ 0.5
GUUCCGUUGGCAUAAUGGUAACGCGUCUCCUUCCUCAGCAGAAGACUGCGGGUUUGUGUCCCGUACGGAACG [G12A C31U A36C G39C C55U A57U] | ≤ 0.5
GUUCCGUUGGCAUAAUGGUAACGCGUCUCCUUCCUAAGGAGAAGACUGCGGGUUCGAGUCCCGUACGGAGCG [G12A C31U A70G] | 0.803
GUUCCGUUGGCAUAAUGGUAACGCGUCUCCUUCCUAAGGAGAAGACUGCGGGUUGGAGUCCCGUACCGAACG [G12A C31U C55G G67C] | ≤ 0.5
GUUCCGUUGGCAUAAUGGUAACGCGUCUCCUUCCUAAGGAGAAGACUGCGGGUUCGAGUCUCGAACGGAACG [G12A C31U C61U U64A] | ≤ 0.5
GUUCCGUUGGCAUAAUGGUAACGCGUCUCCUUCCUAAGGAAAAGACUGCGGGUUCGAGUCCCGUACGGAACG [G12A C31U G41A] | 0.686

Variant | yeast fitness
GUUCCGUUGGCAUAAUGGUAACGCGUCUCCCUACUAAGGGGAAGACUGCGGGUUCGAGUCCCGUACGGAUCG [G12A C33A A40G A70U] | ≤ 0.5
GUUCCGUUGGCAUAAUGGUAACGCGUCUCCCUGCUAAGGAGAAGAUUGCCGGUUCGAGUCCCGUACGGAACG [G12A C33G C46U G50C] | 0.595
GUUCCGUUGGCAUAAUGGUAACGCGUCUCCCUGCUAACGAGAAGACUGCGGGUUCGAGUCCCGUACGGAACG [G12A C33G G38C] | ≤ 0.5
GUUCCGUUGGCAUAAUGGUAACGCGUCUCCCUGCUAAGCAGAAGACUGCGGGUUCGAGUCCCGUACGGCACG [G12A C33G G39C A69C] | ≤ 0.5
GUUCCGUUGGCAUAAUGGUAACGCGUCUCCCUUCUAAGGACAAGACUGCGGGUUCGAGUCCCGUACGGAACG [G12A C33U G41C] | ≤ 0.5
GUUCCGUUGGCAUAAUGGUAACGCGUCUCCCUCAUAAGGAGAGGACUGCGGGUUCGAGUCCCGUACGGAACG [G12A C34A A43G] | 0.531
GUUCCGUUGGCAUAAUGGUAACGCGUCUCCCUCCUAAGGAGAAGAGUGCGGGUUCGCGUCCCGUACGGAACG [G12A C46G A57C] | ≤ 0.5
GUUCCGUUGGCAUAAUGGUAACGCGUCUCCCUCCUAAGGAGAAGAUUGCGGGUUCGAGUCCCGUACGGAACG [G12A C46U] | 0.9
GUUCCGUUGGCAUAAUGGUAACGCGUCUCCCUCCUAAGGAGAAGAUUGCGGGUUCGAGUCCCGUUCGGAACG [G12A C46U A65U] | 0.998
GUUCCGUUGGCAUAAUGGUAACGCGUCUCCCUCCUAAGGAGAAGAUUGCGCGUUCGAGUCCCGUACGGAACG [G12A C46U G51C] | ≤ 0.5
GUUCCGUUGGCAUAAUGGUAACGCGUCUCCCUCCUAAGGAGAAGAUUGCGCGUUCGAGUCCCGUACGGAUCG [G12A C46U G51C A70U] | 0.534
GUUCCGUUGGCAUAAUGGUAACGCGUCUCCCUCCUAAGGAGAAGAUUGCGGGAUCGAGUCCCGUACGGAACG [G12A C46U U53A] | ≤ 0.5
GUUCCGUUGGCAUAAUGGUAACGCGUCUCCCUCCUAAGGAGAAGACUGAGGGUUCGAGUCCCGUACGGAACG [G12A C49A] | 0.67
GUUCCGUUGGCAUAAUGGUAACGCGUCUCCCUCCUAAGGAGAAGACUGAGAGUUCGAGUCCCGUACGGAACG [G12A C49A G51A] | ≤ 0.5
GUUCCGUUGGCAUAAUGGUAACGCGUCUCCCUCCUAAGGAGAAGACUGAGGCUUCGAGUCCCGUACGGAACG [G12A C49A G52C] | ≤ 0.5
GUUCCGUUGGCAUAAUGGUAACGCGUCUCCCUCCUAAGGAGAAGACUGGGGGUUCGAGUCCCGUACGGAACG [G12A C49G] | 0.943
GUUCCGUUGGCAUAAUGGUAACGCGUCUCCCUCCUAAGGAGAAGACUGGGGGUUCGAGUCCCGUACGGCACG [G12A C49G A69C] | 0.551
GUUCCGUUGGCAUAAUGGUAACGCGUCUCCCUCCUAAGGAGAAGACUGUGGGUUCGAGUCCUGUACGGAACG [G12A C49U C62U] | 0.68

Source: the RNAGym collection of RNA variant scans (doi:10.1126/science.aae0568)
